Shown are actives, neighbours in structure and some others; about 3.9% of the full set was active somewhere.
OX1R antag-1 = antagonists of human orexin 1 receptor; O43613; CHO/OX1R cells, Fluo-8 calcium fluorescence, orexin A; inhibition, % at 5 µM; 330,000 tested, 0.43% active; AID 434989;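 active = inhibition above its plate's threshold, mean inhibition of all tested compounds on the plate plus 3 SD, cut at about 37% in these data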;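 also: 0% = orexin A challenge wells and 100% = SB-334867-A antagonist wells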
Target sequence (O43613 whole entry, looked up): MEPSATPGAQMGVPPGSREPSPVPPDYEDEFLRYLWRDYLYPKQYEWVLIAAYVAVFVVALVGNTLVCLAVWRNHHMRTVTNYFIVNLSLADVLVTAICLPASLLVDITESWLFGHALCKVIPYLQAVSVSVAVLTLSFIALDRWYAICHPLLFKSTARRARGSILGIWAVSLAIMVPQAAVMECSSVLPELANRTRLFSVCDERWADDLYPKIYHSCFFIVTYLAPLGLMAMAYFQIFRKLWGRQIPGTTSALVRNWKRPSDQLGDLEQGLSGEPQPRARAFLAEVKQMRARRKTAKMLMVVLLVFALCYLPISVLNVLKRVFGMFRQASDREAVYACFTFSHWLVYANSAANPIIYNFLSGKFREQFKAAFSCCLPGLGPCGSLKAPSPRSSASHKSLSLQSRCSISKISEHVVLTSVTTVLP
OX1R antag-2 = OX1R (human) antagonism; O43613; OX1R-expressing cells, FRET antagonist read-out; inhibition, % at 6.6 µM; 330,000 tested, 1.8% active; AID 485270; in the data active = inhibition mostly above about 38%, no sharp cut-off; inactive = mostly below about 40%;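 also: 0% = agonist challenge alone and 100% = reference antagonist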
TAAR1 ag = agonists of human TAAR1; CHO RD-HGA16 TAAR1, Fluo-8 calcium fluorescence; vehicle wells 0%, saturating PEA agonist 100%; Q96RJ0; AID 624467; 360,000 tested, 0.99% active; activation, % at 3 µM;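 active = activation above the mean activation of all test compounds in the run plus 3 SD, cut at about 38% in these data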
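Signal – calcium-sensitive Fluo-8 signal, excitation 470-495, emission 515-575 nm · System – RD-HGA16 (CHO) cells co-expressing Gα16 and hTAAR1 · Incubation – 17-24 h seeding, 75 min 37 °C dye, 30 min RT · Compound dosing – 3 µM single concentration · Repeats – no replicates (n 1)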
CHO parental Ca = counter-screen: ATP calcium response change in parental CHO cells. AID 463079. inhibition, % at 5.6 µM. parental CHO-K1, ATP-induced calcium, Fluo-8 fluorescence. 330,000 tested, 0.63% active;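 active = inhibition above that plate's mean sample inhibition plus 3 SD, cut at about 26% in these data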;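 also: 0% = ATP-challenged DMSO wells and 100% = DMSO wells without ATP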
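Material: Parental CHO cells | Reagent: ATP | Compound dosing: Single nominal dose of 5.6 µM per compound | Detection: Intracellular calcium via Fluo-8 no-wash fluorescent dye | Read-out: % inhibition of ATP-induced calcium mobilization | Benchmarks: Low control ATP plus DMSO, high control DMSO only | Replicates: Singlicate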
TAAR1 antagonist = antagonists of human TAAR1; inhibition, % at 3 µM; CHO RD-HGA16 TAAR1, Fluo-8 calcium fluorescence, antagonist; AID 624466; Q96RJ0; 360,000 tested, 1.5% active;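 active = inhibition above a per-plate cutoff, the mean inhibition of test compounds on that plate plus 3 SD, cut at about 49% in these data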;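 also: 0% = DMSO plus EC80 beta-PEA response and 100% = DMSO alone without agonist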
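Test system: hTAAR1-expressing CHO RD-HGA16 cells, Gα16-coupled; Probe or stimulus: EC80 β-phenethylamine stimulus; Compound dosing: single nominal final test compound concentration of 3 µM; Timing: 140 s kinetic read after compound, 140 s after agonist; Signal: Fluo-8 calcium-sensitive fluorescence; Measure: % inhibition of agonist calcium response; Controls: DMSO and EC80 PEA controls.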
* = called active by the depositor; x = no result given.

SMILES | OX1R antag-1 | OX1R antag-2 | TAAR1 ag | CHO parental Ca | TAAR1 antagonist
CC(=O)Nc1cccc(-c2cn3ccc(C)cc3n2)c1 | -22 | 15 | -1 | -16 | 3
O=C(NC1CCCCC1)C1c2ccccc2OCC(=O)N1Cc1ccco1 (centres undefined) | x | x | 1 | x | -10
NS(=O)(=O)c1cccc(NC(=O)COC(=O)C2(c3cccc(F)c3)CCCC2)c1 | -8 | 14 | 6 | -10 | 52*
CC(C)(C)OC(=O)C[C@@H]1C/C=C\C[C@@H](CC(=O)N(CCO)Cc2ccccc2)C(=O)NC[C@H](c2ccccc2)OC1=O | 13 | 19 | 23 | -16 | 63*
CC(C)c1cc(C(=O)NCc2ccc(F)cc2)c(N)s1 | x | x | -1 | x | -9
Cn1nnnc1Sc1ncnc2scc(-c3ccc([N+](=O)[O-])cc3)c12 | 1 | 39* | 4 | -8 | 22
N#CC(C#N)=Cc1cc2ccccc2nc1N1CCOCC1 | 1 | 14 | 1 | -6 | -6
C[C@@H]1NS(=O)(=O)c2ccc(F)cc2O[C@@H]1c1ccccc1 | x | x | 1 | x | 0
O=C(NCC1CCCO1)c1ccccc1S(=O)(=O)c1ccc([N+](=O)[O-])cc1 (centres undefined) | 2 | 76* | 2 | -5 | 9
CC(C)(O)C#Cc1ccc(N2C(c3ccsc3)=Cc3ccc(F)cc3C2c2c[nH]c3ccccc23)cc1 (centres undefined) | x | x | 3 | x | 1
CCOC(=O)c1nn(-c2ccc(F)cc2)c(=O)c(C#N)c1C | -11 | 54* | 3 | -10 | -8
COc1cccc(C(=O)N[C@H](C(=O)N2CCC[C@H]2C(=O)NCc2ccccc2)C(C)C)c1 | x | x | 0 | x | -13
O=C1c2ccccc2C2N1CCCN2C(=O)c1sc2ccccc2c1Cl (centres undefined) | x | x | 9 | x | 31
O=C(Cn1nnc(-c2ccccc2NC(=O)c2ccccc2F)n1)NC1CCCC1 | 40 | 18 | -1 | 32* | 15
CSc1ccc(S(=O)(=O)NCC(=O)OCC(=O)N2CCC(C)CC2)cc1[N+](=O)[O-] | -17 | 20 | 8 | -2 | -5
COc1cc2c3c(c1)C(C)CC(C)(C)N3C(=O)C2=O (centres undefined) | -77 | 44* | -1 | 0 | -45
O=C(Nc1ccccc1Cl)c1ccc(C(=O)Nc2ccccc2Cl)cc1 | x | x | 4 | x | -6
COCCNC(=O)C1CCCN(Cc2ccc(-c3ccccc3)cc2)CC1 (centres undefined) | x | x | 1 | x | -8
COc1ccc(C(=O)NCC(=O)N=Nc2c(O)n(C)c3ccccc23)cc1OC | -7 | 57* | 4 | -23 | -12
O=C(OCCCN=C1NS(=O)(=O)c2ccccc21)c1ccc([N+](=O)[O-])cc1 | -6 | 51* | 1 | -4 | 5
CCCOC(=O)c1ccc(OCC(O)Cn2c(C)nc3ccccc32)cc1 (centres undefined) | x | x | 6 | x | 54*
COc1ccc(Nc2ncccc2C(=O)Nc2ccccc2)cc1 | -19 | 5 | 16 | 50* | 12
CC(=O)Nc1ccc(NC(=O)COC(=O)c2c3c(nc4ccccc24)CCN(Cc2ccccc2)C3)cc1 | -1 | 26 | 20 | -7 | 63*
COc1ccc(OC)c(NS(=O)(=O)Cc2ccccc2)c1 | -1 | 4 | x | -16 | x
Cn1c(SCC2CCCO2)nnc1-c1cccc([N+](=O)[O-])c1 (centres undefined) | -16 | 50* | 12 | -1 | 21
SMILES | OX1R antag-1 | OX1R antag-2 | TAAR1 ag | CHO parental Ca | TAAR1 antagonist
CCN(CC(=O)Nc1ccccc1C(F)(F)F)C(=O)CCc1nc2sc3c(c2c(=O)[nH]1)CCCC3 | -7 | 42* | 3 | -13 | -30
CCOC(=O)c1cnc2ccc(C(=O)OC)cc2c1Nc1ccc(C(=O)O)cc1 | -8 | 8 | 15 | -10 | 8
Cn1c(N)c(C(=O)COC(=O)C2(c3ccc(Cl)cc3)CCCC2)c(=O)n(C)c1=O | -25 | 5 | 11 | -18 | 8
COC(=O)c1cccc(NC(=O)NC(=O)c2ccc(Cl)cc2)c1 | -5 | 9 | 3 | 1 | 9
O=C1c2ccccc2C(c2nnnn2Cc2ccccc2)N1Cc1cccnc1 (centres undefined) | x | x | 1 | x | -12
NS(=O)(=O)c1ccc(N/N=C/c2ccc(C(=O)O)cc2)c([N+](=O)[O-])c1 | -8 | 50* | 0 | -8 | -13
COc1cccc(CNC(=O)CSc2nc3ccc(C)cc3[nH]2)c1 | -8 | 42* | 0 | -17 | -10
Cc1nn(-c2ccccc2)c(N)c1N=Nc1cccnc1 | -20 | 54* | 3 | -10 | 3
Cc1noc(C)c1S(=O)(=O)NC(=O)C1(C)CCN1C(=O)Cc1ccc(Cl)cc1Cl (centres undefined) | x | x | 0 | x | -26
COc1ccc2cc3cc(C(=O)NCc4cccs4)oc3nc2c1 | 0 | 22 | 12 | 0 | -4
COc1ccc(Nc2cccc3ccccc23)cc1 | -20 | 14 | 0 | -9 | 13
O=C(Cc1csc(-c2ccccc2)n1)NCc1ccc(F)cc1 | -26 | 22 | 0 | -16 | 0
Cc1cc(=O)oc2cc(OCc3nnc(-c4ccccc4Br)o3)ccc12 | -2 | 46 | 43* | 1 | 22
CCc1ccccc1N1C(=O)CN(Cc2cc(OC)c(OC)c(OC)c2)C1=S | -6 | 37* | 7 | -15 | 12
O=C(Nc1ncccn1)c1ccc([N+](=O)[O-])cc1[N+](=O)[O-] | -12 | 73* | 1 | 7 | -21
Nc1ccc2oc(-c3cc(Br)ccc3Cl)nc2c1 | -5 | 47* | x | -16 | x
COC(=O)c1cccc(S(=O)(=O)N(Cc2ccco2)Cc2cc3cc(OC)c(OC)cc3[nH]c2=O)c1 | -23 | 23 | 9 | -19 | 22
O=C(C1CCCO1)N1CCN(Cc2c(O)ccc3ccccc23)CC1 (centres undefined) | -19 | 37 | 14 | 29* | -14
COc1ccccc1OC(=O)Nc1ccc(Cl)cc1 | -3 | 10 | 6 | 31* | 24
Cc1cc(=O)[nH]c(SCC(=O)Nc2ccc(N3CCCCC3)cc2)n1 | 37 | 9 | -2 | 43* | -1
COc1ccc(N2C(=O)C3C(c4ccc(C(=O)O)cc4)NC(Cc4ccccc4)(C(=O)O)C3C2=O)c([N+](=O)[O-])c1 (centres undefined) | -2 | 11 | 3 | -7 | -2
COc1ccc(C(=O)C(=O)N2CCN(C(=O)c3ccccc3C(F)(F)F)CC2)cc1OC | x | x | 0 | x | -20
COc1ccc(CNc2ncnc3sccc23)cc1 | 10 | 20 | -1 | 45* | 4
O=C(Cn1cnc2cc([N+](=O)[O-])ccc2c1=O)NC1CCS(=O)(=O)C1 (centres undefined) | -18 | 63* | 7 | -1 | 11

Assay outcomes: PubChem, The Scripps Research Institute Molecular Screening Center
